Reference: paper PMC2581794 (Bioorganic & medicinal chemistry, 2008)

Legend:
Lck = Lck (Homo sapiens, UniProt P06239); experiment: Photoaffinity-labeling; type: biochemical; conditions: for photolabeling of Lck in the presence of an ATP-competitive inhibitor of Lck: Figure S2, competition with ATP-competitive Lck inhibitor; for photolabeling efficiency of Lck (in words): compared with compound 1
Procedure, shortened: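 Commercial Lck photolabelled with biotin-tagged benzophenone ligands at 0, 3, 9, 18, 36, 90 and 180 µM. Western blot on PVDF: after blocking, streptavidin-HRP (1:10,000 in 3% non-fat milk/TBS-T) and ECL-Plus chemiluminescence. Bands quantified with background subtracted as 0%; 100% = maximal band of reference photoligand at 180 µM. EC50 from sigmoidal fit of triplicates (n = 3), with 95% CI.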

[1] = Decomposition of free photoligands under UV light; type: physicochemical; conditions: UV-A lamp λmax 350 nm, up to 30 min, HPLC
Procedure, shortened: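 Each probe at 30 µM in buffer was held on ice about 5 cm below six 15 W blacklight lamps (λmax 350 nm). Aliquots taken at 0, 10 and 30 min were analysed by RP-HPLC with UV detection at 280 nm. Intact probe concentration was estimated from chromatogram peak areas.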

Chain of Lck (P06239 whole entry): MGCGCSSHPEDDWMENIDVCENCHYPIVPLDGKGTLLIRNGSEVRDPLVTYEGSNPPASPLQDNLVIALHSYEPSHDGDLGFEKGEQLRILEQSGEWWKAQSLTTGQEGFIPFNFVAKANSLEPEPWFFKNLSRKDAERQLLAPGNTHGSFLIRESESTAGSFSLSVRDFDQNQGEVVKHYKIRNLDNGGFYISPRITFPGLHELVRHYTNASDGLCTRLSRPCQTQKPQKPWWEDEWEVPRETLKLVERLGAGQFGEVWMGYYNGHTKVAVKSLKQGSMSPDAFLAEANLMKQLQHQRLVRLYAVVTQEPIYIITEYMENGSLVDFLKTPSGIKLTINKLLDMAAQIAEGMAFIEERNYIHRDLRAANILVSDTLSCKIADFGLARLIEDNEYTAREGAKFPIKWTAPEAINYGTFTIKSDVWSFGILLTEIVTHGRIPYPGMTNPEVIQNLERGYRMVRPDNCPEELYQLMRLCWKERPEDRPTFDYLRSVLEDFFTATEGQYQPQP

| photolabeling of Lck in the presence of an ATP-competitive inhibitor of Lck (Lck) | Compound | photolabeling efficiency of Lck (in words) (Lck) | decomposition of free ligand under UV (in words) [1] |
| --- | --- | --- | --- |
| completely blocked | Nc1ncnc2c1ncn2CC(=O)N(CCNC(=O)CCCNC(=O)[C@H](Cc1ccc(C(=O)c2ccccc2)cc1)NC(=O)CCCNC(=O)CCCC[C@@H]1SC[C@@H]2NC(=O)N[C@@H]21)CC(=O)NCC(=O)O [Compound 6] |  |  |
| completely blocked | Nc1ncnc2c1ncn2CC(=O)N(CCNC(=O)[C@@H](CCC(=O)O)NC(=O)[C@H](Cc1ccc(C(=O)c2ccccc2)cc1)NC(=O)CCCNC(=O)CCCC[C@@H]1SC[C@@H]2NC(=O)N[C@@H]21)CC(=O)NCC(=O)O [Compound 3] | comparable to that of 1 |  |
|  | Nc1ncnc2c1ncn2CC(=O)N(CCNC(=O)[C@H]1CCCN1C(=O)[C@H](Cc1ccc(C(=O)c2ccccc2)cc1)NC(=O)CCCNC(=O)CCCC[C@@H]1SC[C@@H]2NC(=O)N[C@@H]21)CC(=O)NCC(=O)O [Compound 4] |  | almost identical to that of 1 |
| completely blocked | Nc1ncnc2c1ncn2CC(=O)N(CCNC(=O)CNC(=O)[C@H](Cc1ccc(C(=O)c2ccccc2)cc1)NC(=O)CCCNC(=O)CCCC[C@@H]1SC[C@@H]2NC(=O)N[C@@H]21)CC(=O)NCC(=O)O [Compound 1] |  |  |

| Compound | photolabeling of Lck in the presence of an ATP-competitive inhibitor of Lck (Lck) | photolabeling efficiency of Lck (in words) (Lck) | decomposition of free ligand under UV (in words) [1] |
| --- | --- | --- | --- |
| Nc1ncnc2c1ncn2CC(=O)N(CCNC(=O)[C@@H](CO)NC(=O)[C@H](Cc1ccc(C(=O)c2ccccc2)cc1)NC(=O)CCCNC(=O)CCCC[C@@H]1SC[C@@H]2NC(=O)N[C@@H]21)CC(=O)NCC(=O)O [Compound 2] | completely blocked | comparable to that of 1 |  |
